Data on 17 molecules can be found in ChEMBL document CHEMBL4699421 (RSC Med Chem, 2020).

Data set [1] in a line: Selectivity index, ratio of CC50 for monkey LLC-MK2 cells assessed as reduction in cell viability incubated for 72 hrs by MTT assay to EC50 for Trypanosoma cruzi Tulahuen LacZ intracellular amastigote form infected in monkey LLC-MK2 cells incubated for 72 hrs by chlorophenol red beta-D-galactopyranoside substrate based spectrophotometric assay. In kind it is toxicity. To be noted: read-out: Ratio CC50/EC50. For orientation: Tetrazolium dyes change colour on reduction, which living cells bring about.

Data set [2] is described as follows: Cytotoxicity against monkey LLC-MK2 cells assessed as reduction in cell viability incubated for 72 hrs by MTT assay. In kind it is cell-based, Macaca mulatta. The note with it: rhesus monkey. The essentials:
(§1)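 Cells seeded at 5 × 10^4 cells per mL and grown 48 h (LLC-MK2 in RPMI; U2OS in high glucose DMEM). MTT 2.0 mg/mL added for 4 h, formazan dissolved in DMSO, read at 570 nm. CC50 from percent reduction versus untreated control.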

Data set [3] in a line: Selectivity index, ratio of CC50 for human U2OS cells assessed as reduction in cell viability incubated for 72 hrs by MTT assay to EC50 for Trypanosoma cruzi […]. The class given is toxicity, cell-based. The note with it: read-out: Ratio CC50/EC50.
Data set [4] concerns Trypanosoma cruzi. The experiment in a line: Trypanocidal activity against Trypanosoma cruzi Tulahuen LacZ intracellular amastigote form infected in monkey LLC-MK2 cells incubated for 72 hrs by chlorophenol red beta-D-galactopyranoside substrate based spectrophotometric assay. In kind it is functional, organism-based. To be noted: LLC-MK2, 72 h. The essentials: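 LLC-MK2 at 5 × 10^4 cells per mL infected with Tulahuen LacZ trypomastigotes at 5 × 10^5 per mL, 24 h at 37 °C, 5% CO2. Extracellular parasites washed off. Compounds 1.95–250 µM (DMSO) added for 72 h. […] Benznidazole as positive control, DMSO as negative.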

The test system of data set [5] is Trypanosoma cruzi. The experiment in a line: Trypanocidal activity against Trypanosoma cruzi Y intracellular amastigote form infected in human U2OS cells.
Data set [6] is described as follows: Cytotoxicity against human U2OS cells assessed as reduction in cell viability incubated for 72 hrs by MTT assay. In kind it is cell-based. The essentials:
as §1

Data set [7] can be described thus: L-Cysteine reactivity in pH 7.4 phosphate buffer assessed as decay constant. In kind it is physicochemical. In a few lines:
(§2)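 HPLC reactivity at 37 °C in 0.05 M phosphate pH 7.4 with 1.0 mM EDTA and 5% acetonitrile, thiol glutathione or cysteine. Inhibitor solution 2.5 mM (stock). Aliquots injected over time on a 5–100% acetonitrile/water gradient with PDA detection 210–400 nm. Half-life and K from a one-phase decay fit, pseudo-first-order. Thiol-free control run for stability. Halved-concentration runs also reported.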

A short description of data set [8]: Glutathione reactivity in pH 7.4 phosphate buffer assessed decay constant at 1.25 mM. In kind it is physicochemical. To be noted: pH 7.4, 1250 µM. The essentials:
as §2

Data set [9] can be described thus: L-Cysteine reactivity in pH 7.4 phosphate buffer assessed as decay constant at 1.25 mM. To be noted: pH 7.4, 1250 µM. In kind it is physicochemical. The essentials:
as §2

The target in a further data set is Cruzipain (Trypanosoma cruzi, UniProt P25779). Briefly: Covalent inhibition of Trypanosoma cruzi cruzipain using Z-Phe-Arg-7-amidomethylcoumarin as substrate measured after 5 mins by fluorometric analysis. In a few lines:
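Recombinant cruzain catalytic domain (no C-terminal extension), 0.15 nM, activated 20 min in 100 mM acetate pH 5.5, 300 mM NaCl, 5 mM DTT, then 2 min with inhibitor. Assay buffer adds 5% DMSO and 0.01% Triton X-100. Z-FR-AMC hydrolysis read at 355/460 nm, 37 °C, over 5 min. Wells checked for precipitation and background fluorescence.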

Data set [10] is described as follows: Glutathione reactivity in pH 7.4 phosphate buffer assessed as half life at 2.5 mM by HPLC analysis. The class given is physicochemical. The note with it: phosphate buffer with glutathione. In a few lines: as §2
Data set [11] in a line: Glutathione reactivity in pH 7.4 phosphate buffer assessed as decay constant. The class given is physicochemical. The essentials:
as §2

The nature of data set [12]: L-Cysteine reactivity in pH 7.4 phosphate buffer assessed as half life at 2.5 mM by HPLC analysis. In kind it is physicochemical. To be noted: phosphate buffer with L-cysteine. In a few lines:
as §2

The subject of data set [13] is Trypanosoma cruzi. Briefly: Trypanocidal activity against Trypanosoma cruzi […] relative to benznidazole. The class given is functional.

pEC50, pKi: −log10 of the molar value. Where a SMILES comes first, the peptide text is derived from it. [ ]: non-standard residue; d: D form. The star is where a group is joined. Cbz = O=C(OCc1ccccc1)*; Ac3c = NC1(C(=O)O)CC1

Sequence of Cruzipain (P25779 whole entry, the tested form may be a part): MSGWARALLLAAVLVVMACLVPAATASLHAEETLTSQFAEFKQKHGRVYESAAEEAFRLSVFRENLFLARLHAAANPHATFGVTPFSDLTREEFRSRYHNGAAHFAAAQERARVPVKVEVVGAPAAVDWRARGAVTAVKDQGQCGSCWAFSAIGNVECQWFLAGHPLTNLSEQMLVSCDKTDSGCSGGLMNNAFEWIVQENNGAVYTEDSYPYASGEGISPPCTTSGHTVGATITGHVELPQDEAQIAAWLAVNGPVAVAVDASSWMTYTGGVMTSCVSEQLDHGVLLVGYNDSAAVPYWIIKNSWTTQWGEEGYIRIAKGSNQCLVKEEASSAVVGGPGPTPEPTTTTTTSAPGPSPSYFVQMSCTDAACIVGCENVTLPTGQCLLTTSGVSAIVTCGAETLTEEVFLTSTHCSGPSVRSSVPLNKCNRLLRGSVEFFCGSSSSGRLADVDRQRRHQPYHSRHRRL

As for `N#CCNC(=O)[C@H](Cc1ccccc1)NC(=O)OCc1ccccc1`, the results for the selectivity ratio at 72 h in data set [1] and in data set [3] were 1.1 and above 27.8, respectively. Moreover, the CC50 at 72 h in data set [2] and in data set [6] was above 100 µM in each case. For the same molecule, the pEC50 in the data set on Trypanosoma cruzi [4] is below 4.00; with Trypanosoma cruzi [5], 5.44.
Regarding `N#CCNC(=O)[C@H](Cc1ccccc1)NC(=O)c1ccccc1`, the K in data set [7] is recorded as 9.33 10^-2/min. Moreover, the pEC50 in the data set on Trypanosoma cruzi [4] was below 4.00.
For `CCN(CC)C(=O)/C=C/C1(NC(=O)[C@H](Cc2ccccc2)NC(=O)OCc2ccccc2)CC1`, the CC50 at 72 h in data set [2] was above 100 µM. The pEC50 with Trypanosoma cruzi [4] is below 4.00.
Turning to `CNC(=O)/C=C/C1(NC(=O)[C@H](Cc2ccccc2)NC(=O)OCc2ccccc2)CC1`, the selectivity ratio at 72 h in data set [3] is above 8.2. In addition, the pEC50 with Trypanosoma cruzi [5] is 4.92. For the same molecule, in data set [6], the CC50 at 72 h is above 100 µM.
Turning to `O=C(N[C@@H](Cc1ccccc1)C(=O)Nc1cnoc1)OCc1ccccc1`, the selectivity ratio at 72 h in data set [1] is above 3.9; in data set [3] it was above 19.6. For the same molecule, the CC50 at 72 h in [2] and in data set [6] was above 100 µM each time. The results for the pEC50 in the data set with Trypanosoma cruzi [4] and with Trypanosoma cruzi [5] were 4.59 and 5.29, respectively.
For the molecule `Cc1coc(NC(=O)[C@H](Cc2ccccc2)NC(=O)OCc2ccccc2)n1`, the CC50 at 72 h in data set [2] was above 100 µM. Moreover, the pEC50 with Trypanosoma cruzi [4] was below 4.00.
For `CCOC(=O)/C=C/C1(NC(=O)[C@H](Cc2ccccc2)NC(=O)OCc2ccccc2)CC1`, the selectivity ratio at 72 h in data set [1] was above 1.2. Moreover, the CC50 at 72 h in data set [2] was above 100 µM. In the data set on Trypanosoma cruzi [4], this molecule showed a pEC50 of 4.10.
On to `CC(C)C[C@H](NC(=O)c1cc(C(C)(C)C)nn1C)C(=O)N(C)N(C)C#N`, for which the K is 1.01 10^-2/min in data set [8] and 3.15 10^-2/min in data set [9]. Further, the pEC50 in the data set with Trypanosoma cruzi [4] and in the data set with Trypanosoma cruzi [5] was 5.08 each time.
Take `N#CC1(NC(=O)[C@H](Cc2ccccc2)NC(=O)OCc2ccccc2)CC1`: the CC50 at 72 h in data set [2] is above 100 µM; in [6], 6 µM. In [3], the selectivity ratio at 72 h came out at 4.4. Moreover, the pEC50 with Trypanosoma cruzi [4] was below 4.00; with Trypanosoma cruzi [5], 6.00.
Take `N#CC1(NC(=O)[C@H](Cc2ccccc2)NC(=O)c2ccccc2)CC1`: in [7], the K was 0.436 10^-2/min. Further, the pEC50 in the data set on Trypanosoma cruzi [4] is below 4.00.
`CON(C)C(=O)CNC(=O)[C@H](Cc1ccccc1)NC(=O)OCc1ccccc1`: in [2], the CC50 at 72 h is above 100 µM. This molecule gave a pKi at Cruzipain of 4.00. This molecule showed a pEC50 with Trypanosoma cruzi [4] below 4.00.
Molecule `O=C(N[C@@H](Cc1ccccc1)C(=O)Nc1cnoc1)c1ccccc1` showed a pKi at Cruzipain of 4.70. Also, in data set [3], the selectivity ratio at 72 h was above 16.6. The molecule further gave a pEC50 in the data set on Trypanosoma cruzi [5] of 5.22. Further, the CC50 at 72 h in [6] is above 100 µM.
For `O=C(N[C@@H](Cc1ccccc1)C(=O)NC/C=N/O)OCc1ccccc1`, the pKi at Cruzipain is 5.00. This molecule had a pEC50 in the data set on Trypanosoma cruzi [5] below 4.00. In data set [6], the CC50 at 72 h was above 100 µM.
For the molecule `O=C(N[C@@H](Cc1c[nH]c2ccccc12)C(=O)Nc1cnoc1)c1ccccc1`, the pKi on Cruzipain was 5.00. Further, the selectivity ratio at 72 h in data set [3] is above 8.2. In addition, in the data set with Trypanosoma cruzi [5], the pEC50 was 4.65. In addition, in data set [6], the CC50 at 72 h is above 100 µM.
With `CN(C#N)N(C)C(=O)[C@H](Cc1ccccc1)NC(=O)OCc1ccccc1`, the results for the selectivity ratio at 72 h in data set [1] and in data set [3] were 1.9 and 3.2, respectively. Besides, the CC50 at 72 h in [2] was found to be 42 µM; in [6], 10.2 µM. For the same molecule, the pEC50 in the data set on Trypanosoma cruzi [4] is 4.66; in the data set with Trypanosoma cruzi [5], 5.49.
Regarding `O=CC1(NC(=O)[C@H](Cc2ccccc2)NC(=O)OCc2ccccc2)CC1` (Cbz-Phe-[Ac3c]-aldehyde), the CC50 at 72 h in data set [2] was above 100 µM; in data set [6] it was 3 µM. The K in [7] is listed as 3.12 10^-2/min; in data set [11], 1.73 10^-2/min. Besides, the half-life at 2500 µM amounted to 40 min in data set [10] and 22.2 min in data set [12]. In addition, the selectivity ratio at 72 h in [3] was found to be 58.4. For the same molecule, the pEC50 in the data set on Trypanosoma cruzi [4] was below 4.00; with Trypanosoma cruzi [5] it was 7.00. Further, the “fold change (FC)” value in the data set with Trypanosoma cruzi [13] is given as 10.
For the molecule `COC(=O)C1=C(C#N)NC(C)=C(C(=O)OC(C)C)C1c1cccc([N+](=O)[O-])c1` (configuration not stated) [NILVADIPINE], the K in data set [7] is 1.41 10^-2/min. Also, the half-life at 2500 µM in [10] is above 5000 min.

A word on the CC50: it is the concentration at which the toxic effect on the cells reaches its halfway point. As a reminder, the pEC50 is the EC50 on a negative log10 scale, so that one unit is a factor of ten. For orientation: pKi means the Ki on a negative log10 scale, so that one unit is a factor of ten. Usually half-life stands for the time in which the quantity being followed falls by half.
